According to ChEMBL document CHEMBL3259770, “Structure-activity relationship studies of the tricyclic indoline resistance-modifying agent” (J Med Chem, 2014):
In brackets after ≈: the same amount, converted by molar mass.

Columns and labels:
Staphylococcus aureus [1] = assay: Antibacterial activity against methicillin-resistant Staphylococcus aureus ATCC BAA-44 after overnight incubation by broth microdilution assay in presence of 8 ug/ml cefazolin; format: functional
In short: (§1)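 Resensitization screen: compound from a 5 mg/mL DMSO stock, 2-fold serially diluted in MHB from 32 μg/mL final. Antibiotic was held at its CLSI-susceptible level: amoxicillin/clavulanic acid 4/2 μg/mL, cefazolin 8 μg/mL, meropenem 4 μg/mL. Final MRSA inoculum OD600 0.001, overnight at 37 °C with shaking. MRC was the concentration giving no visible overnight growth.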

Staphylococcus aureus [2] = assay: Antibacterial activity against methicillin-resistant Staphylococcus aureus ATCC 33592 after 18 hrs by broth microdilution assay; format: functional; settings: ATCC 33592, 18 h
In short: (§2)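 Day culture (OD600 0.15–0.4) diluted to OD600 0.002, then 2-fold on plating for a final inoculum of OD600 0.001. Plates were incubated at 37 °C with shaking for 18 h before reading growth.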

Staphylococcus aureus [3] = assay: Antibacterial activity against methicillin-resistant Staphylococcus aureus ATCC 33592 after 18 hrs by checkerboard test in presence of meropenem; format: functional
In short: (§3)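 Checkerboard synergy test in MHB, plates in duplicate. Compound was 2-fold diluted across the rows (8 to 0.016 μg/mL). […] Final inoculum OD600 0.001, 37 °C with shaking, 18 h. FICI was taken as FICA + FICB, each the MIC in combination over the MIC alone.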

Staphylococcus aureus [4] = assay: Antibacterial activity against methicillin-sensitive Staphylococcus aureus ATCC 25923 after 18 hrs by broth microdilution assay; format: functional; settings: ATCC 25923, 18 h
In short: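 CLSI broth microdilution in Mueller–Hinton broth. Day culture (OD600 0.15–0.4) diluted to OD600 0.002, then 2-fold on addition to wells, giving a final inoculum of OD600 0.001.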

[5] = Ratio of hemolytic activity in human RBC to antibacterial activity against methicillin-resistant Staphylococcus aureus ATCC 33592 in presence of 4 ug/ml meropenem
[6] = Hemolytic activity in human RBC at 64 ug/ml after 1 hr relative to control; format: ADME, cell-based, Erythrocyte; settings: red blood cells, read-out: Activity
In short: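 Freshly drawn heparinized human blood centrifuged; RBCs washed three times in D-PBS and diluted to 1% of original pellet volume. Compound in DMSO added to final 64, 16 and 4 μg/mL. Incubated at 37 °C for 1 h with shaking, then centrifuged; supernatant hemoglobin read at 415 nm. Percent hemolysis taken against 1% Triton X-100 (100%) with DMSO as negative control. Triplicate; run within 3 h of the draw.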

[7] = Ratio of hemolytic activity in human RBC to antibacterial activity against methicillin-resistant Staphylococcus aureus ATCC BAA-44 in presence of 4 ug/ml amoxicillin and 2 ug/ml clavulanic acid
Staphylococcus aureus [8] = assay: Antibacterial activity against methicillin-resistant Staphylococcus aureus ATCC 33592 after overnight incubation by broth microdilution assay in presence of 4 ug/ml meropenem; format: functional; in short: as §1
Staphylococcus aureus [9] = assay: Antibacterial activity against methicillin-resistant Staphylococcus aureus ATCC BAA-44 after overnight incubation by broth microdilution assay in presence of 4 ug/ml amoxicillin and 2 ug/ml clavulanic acid; format: functional; in short: as §1
[10] = Cytotoxicity against human HeLa cells after 24 hrs by CellTiter-Glo assay; format: cell-based
In short: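 HeLa cells seeded at 20 000 cells/well in DMEM with 10% FCS and 1% penicillin/streptomycin, grown 16 h at 37 °C, 5% CO2. Medium renewed, then compound added in DMSO to final 0.5–32 μg/mL, triplicate series. After 24 h at 37 °C, plates equilibrated to room temperature and viability read by CellTiter-Glo luminescence.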

Staphylococcus aureus [11] = assay: Antibacterial activity against methicillin-resistant Staphylococcus aureus ATCC BAA-44 after 18 hrs by checkerboard test in presence of amoxicillin/clavulanic acid; format: functional; in short: as §3
[12] = Ratio of hemolytic activity in human RBC to antibacterial activity against methicillin-resistant Staphylococcus aureus ATCC BAA-44 in presence of 8 ug/ml cefazolin
Staphylococcus aureus [13] = assay: Antibacterial activity against methicillin-resistant Staphylococcus aureus ATCC BAA-44 after 18 hrs by broth microdilution assay; format: functional; settings: ATCC BAA-44, 18 h; in short: as §2
Staphylococcus aureus [14] = assay: Antibacterial activity against methicillin-resistant Staphylococcus aureus ATCC BAA-44 after 18 hrs by checkerboard test in presence of cefazolin; format: functional; in short: as §3

C=C1CCC[C@@H]2Nc3c(F)cc(Br)cc3[C@]12CCNS(=O)(=O)c1ccc(Br)cc1
MRC (Staphylococcus aureus [1]): 1 µg/mL
MIC (Staphylococcus aureus [2]): > 64 µg/mL
fractional inhibitory concentration index (FICI) (Staphylococcus aureus [3]): 0.0315
MIC (Staphylococcus aureus [4]): > 64 µg/mL
Ratio [5]: 64
hemolysis at 1 h, 64 ug/ml [6]: < 2%
Ratio [7]: 64
MRC (Staphylococcus aureus [8]): 1 µg/mL
MRC (Staphylococcus aureus [9]): 1 µg/mL
GI50 at 24 h [10]: 22 µg/mL (≈ 40.4 µM)
fractional inhibitory concentration index (FICI) (Staphylococcus aureus [11]): 0.0315
Ratio [12]: 64
MIC (Staphylococcus aureus [13]): > 64 µg/mL
fractional inhibitory concentration index (FICI) (Staphylococcus aureus [14]): 0.0156
